ChEMBL document CHEMBL2311407, “Design and synthesis of diazatricyclodecane agonists of the G-protein-coupled receptor 119” (J Med Chem, 2013)
In brackets after ≈: the same amount, converted by molar mass.

Assays:
[1] = Cmax in Sprague-Dawley rat at 3 mg/kg, po dosing of milled material in 0.5% methylcellulose; format: ADME, organism-based; design: dose 3 mg/kg, route oral; conditions: in vivo
How it was run: (§1)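 Rat po dosing of milled material (2−25 μm premilling, about 190 nm postmilling) suspended in 0.5% methylcellulose. Plasma concentrations are total drug. Data are mean ± SD of three animals. F is calculated from 1 mg/kg rat iv data.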

[2] = Cmax in Beagle dog at 3 mg/kg, po administered as spray dried dispersion; format: ADME, organism-based, Canis lupus familiaris; design: dose 3 mg/kg, route oral; conditions: in vivo
How it was run: (§2)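 Male beagle dogs were dosed po at 3 mg/kg, 0.6 mL/kg, as 25% spray dried dispersion in 20 mM Tris buffer with 0.5% methylcellulose + 0.5% HPMCAS-HF, pH 7.4. Plasma concentrations are total drug. Values are the mean of two animals. F is calculated against 1 mg/kg iv dog data.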

[3] = Thermodynamic solubility of the compound in PBS at pH 7.4; format: physicochemical; conditions: read-out: Therm_solubility
[4] = Apparent intrinsic clearance in human liver microsomes; format: ADME, Microsome; conditions: read-out: CLH(app)
[5] = Apparent permeability in MDCK2 cells; format: ADME, cell-based, Canis lupus familiaris, MDCK-II; conditions: dog, MDCK
[6] = AUC in Beagle dog at 30 mg/kg, po administered as spray dried dispersion; format: ADME, organism-based, Canis lupus familiaris; design: dose 30 mg/kg, route oral; conditions: plasma
How it was run: (§3)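 Oral gavage in male beagle dogs at 10, 30 or 100 mg/kg, 5 mL/kg, as 25% spray dried dispersion in 20 mM Tris buffer in 0.5% methylcellulose and 0.5% HPMCAS-HF, pH 7.4. Plasma concentrations are total drug. Values are the mean of two animals. F is based on 1 mg/kg iv dog data.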

[7] = Cmax in Beagle dog at 100 mg/kg, po administered as spray dried dispersion; format: ADME, organism-based, Canis lupus familiaris; design: dose 100 mg/kg, route oral; conditions: in vivo; how it was run: as §3
[8] = Half life in Beagle dog at 1 mg/kg, iv; format: ADME, organism-based, Canis lupus familiaris; design: dose 1 mg/kg, route intravenous; conditions: in vivo
How it was run: (§4)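 Male beagle dogs received 1 mg/kg iv at 2 mL/kg in 5% dimethylacetamide/75% PEG200/20% (30% SBE-CD). Plasma concentrations are total drug. Values are the mean of two animals.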

[9] = Cmax in Sprague-Dawley rat at 30 mg/kg, po dosing of milled material in 0.5% methylcellulose; format: ADME, organism-based; design: dose 30 mg/kg, route oral; conditions: in vivo; how it was run: as §1
[10] = Cmax in Beagle dog at 1 mg/kg, iv; format: ADME, organism-based, Canis lupus familiaris; design: dose 1 mg/kg, route intravenous; conditions: in vivo; how it was run: as §4
[11] = Cmax in Sprague-Dawley rat at 3 mg/kg, po administered as spray dried dispersion; format: ADME, organism-based; design: dose 3 mg/kg, route oral; conditions: in vivo
How it was run: (§5)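 Rats were dosed po at 0.6 mL/kg with a 25% amorphous spray dried dispersion (with HPMCAS-HF) in 20 mM Tris buffer with 0.5% methylcellulose + 0.5% HPMCAS-HF, pH 7.4. Plasma concentrations are total drug. Data are mean ± SD of three animals. F is based on 1 mg/kg rat iv data.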

[12] = Tmax in Sprague-Dawley rat at 3 mg/kg, po dosing of milled material in 0.5% methylcellulose; format: ADME, organism-based; design: dose 3 mg/kg, route oral; conditions: in vivo; how it was run: as §1
[13] = Thermodynamic solubility of the compound in PBS at pH 1.2; format: physicochemical; conditions: read-out: Therm_solubility
[14] = Oral bioavailability in Beagle dog at 3 mg/kg administered as spray dried dispersion; format: ADME, organism-based, Canis lupus familiaris; conditions: in vivo; how it was run: as §2
[15] = AUC in Sprague-Dawley rat at 30 mg/kg, po administered as spray dried dispersion; format: ADME, organism-based; design: dose 30 mg/kg, route oral; conditions: plasma; how it was run: as §5
[16] = Oral bioavailability in Sprague-Dawley rat at 30 mg/kg administered as milled material in 0.5% methylcellulose; format: ADME, organism-based; conditions: in vivo; how it was run: as §1
[17] = AUC in Beagle dog at 100 mg/kg, po administered as spray dried dispersion; format: ADME, organism-based, Canis lupus familiaris; design: dose 100 mg/kg, route oral; conditions: plasma; how it was run: as §3
[18] = Cmax in Sprague-Dawley rat at 30 mg/kg, po administered as spray dried dispersion; format: ADME, organism-based; design: dose 30 mg/kg, route oral; conditions: in vivo; how it was run: as §5
[19] = Oral bioavailability in Beagle dog at 30 mg/kg administered as spray dried dispersion; format: ADME, organism-based, Canis lupus familiaris; conditions: in vivo; how it was run: as §3
[20] = Tmax in Sprague-Dawley rat at 30 mg/kg, po administered as spray dried dispersion; format: ADME, organism-based; design: dose 30 mg/kg, route oral; conditions: in vivo
[21] = Cmax in Beagle dog at 10 mg/kg, po administered as spray dried dispersion; format: ADME, organism-based, Canis lupus familiaris; design: dose 10 mg/kg, route oral; conditions: in vivo; how it was run: as §3
[22] = AUC in Sprague-Dawley rat at 1 mg/kg, iv; format: ADME, organism-based; design: dose 1 mg/kg, route intravenous; conditions: plasma
How it was run: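 Rats received 1 mg/kg iv in 10% N-methylpyrrolidone and 90% of a 30% SBE-CD solution. Plasma concentrations are total drug. Data are mean ± SD of three animals.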

[23] = Tmax in Beagle dog at 3 mg/kg, po administered as spray dried dispersion; format: ADME, organism-based, Canis lupus familiaris; design: dose 3 mg/kg, route oral; conditions: in vivo; how it was run: as §2
[24] = Oral bioavailability in Beagle dog at 100 mg/kg administered as spray dried dispersion; format: ADME, organism-based, Canis lupus familiaris; conditions: in vivo; how it was run: as §3
[25] = Tmax in Beagle dog at 100 mg/kg, po administered as spray dried dispersion; format: ADME, organism-based, Canis lupus familiaris; design: dose 100 mg/kg, route oral; conditions: in vivo; how it was run: as §3
[26] = AUC in Sprague-Dawley rat at 30 mg/kg, po dosing of milled material in 0.5% methylcellulose; format: ADME, organism-based; design: dose 30 mg/kg, route oral; conditions: in vivo; how it was run: as §1

Cmax [1]: 255 ng/mL
Cmax [2]: 812 ng/mL
solubility thermodynamic [3]: 0.7 µg/mL (≈ 1.38 µM)
CLint scaled [4]: < 9.5 mL/min/kg
Papp [5]: 3.5 ×10⁻⁶ cm/s
AUC [6]: 76800 ng·h/mL
Cmax [7]: 6030 ng/mL
half-life [8]: 26.8 h
Cmax [9]: 912 ng/mL
Cmax [10]: 515 ng/mL
Cmax [11]: 484 ng/mL
Tmax [12]: 4.7 h
solubility thermodynamic [13]: 4.8 µg/mL (≈ 9.48 µM)
bioavailability [14]: 60%
AUC [15]: 49100 ng·h/mL
bioavailability [16]: 31%
AUC [17]: 151000 ng·h/mL
Cmax [18]: 3490 ng/mL
bioavailability [19]: 54%
Tmax [20]: 4 h
Cmax [21]: 1950 ng/mL
AUC [22]: 1360 ng·h/mL
Tmax [23]: 1 h
bioavailability [24]: 32%
Tmax [25]: 1.5 h
AUC [26]: 12500 ng·h/mL
SMILES: Cc1c(Oc2ccc(-n3cnnn3)cc2F)ncnc1N1C2CC3CC1CC(C2)N3C(=O)OC1(C)CC1
